In ChEMBL document CHEMBL4665801, “Pyrazole-Based Lactate Dehydrogenase Inhibitors with Optimized Cell Activity and Pharmacokinetic Properties” (J Med Chem, 2020):
Active and inactive are the calls of the source. No rule for the calls is given here.

Legend:
[1] = target: T1, L-lactate dehydrogenase A chain (Homo sapiens, UniProt P00338); assay: Inhibition of LDHA in human MIA PaCa-2 cells assessed as decrease in lactate production incubated for 2 hrs by lactate oxidase-coupled fluorescence based assay; type: cell-based
[2] = target: T1, L-lactate dehydrogenase A chain; assay: Inhibition of recombinant human LDHA using sodium pyruvate as substrate preincubated for 5 mins followed by diaphorase/resazurin addition and measured after 20 mins by fluorescence based assay
[3] = target: T1, L-lactate dehydrogenase A chain; assay: Inhibition of GS[HiBiT]GS-tagged LDHA (unknown origin) expressed in HEK-293T cells measured after 1 hr by […]; type: cell-based
In short: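 HEK293T cells were transiently transfected for 24 h with CMV-driven LDHA carrying a C-terminal GS[HiBiT]GS tag, then reseeded at 2500 cells/well in DPBS with Ca/Mg and 1 g/L glucose. […] Cells were lysed with NP40, and 11S (100 nM final) plus furimazine was added.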

[4] = target: L-lactate dehydrogenase B chain (Homo sapiens) (UniProt P07195); assay: Inhibition of recombinant human LDHB using sodium pyruvate as substrate preincubated for 5 mins followed by diaphorase/resazurin addition and measured after 20 mins by fluorescence based assay
[5] = target: T1, L-lactate dehydrogenase A chain; assay: Inhibition of LDHA in human A673 cells assessed as decrease in lactate production incubated for 2 hrs by lactate oxidase-coupled fluorescence based assay; type: cell-based
[6] = test system: A673; assay: Cytotoxicity against human A673 cells assessed as reduction in cell viability after 48 hrs by CellTiter-Glo assay; type: functional, cell-based; details: A673, 48 h
[7] = test system: MIA PaCa-2; assay: Cytotoxicity against human MIA PaCa-2 cells assessed as reduction in cell viability after 48 hrs by CellTiter-Glo assay; type: functional, cell-based; details: MIA PaCa-2, 48 h
[8] = species: Sus scrofa; assay: Inhibition of porcine heart MDH using malic acid as substrate preincubated for 10 mins followed by substrate addition and measured after 5 mins by resazurin based fluorescence based assay; details: time 15.0 min

Chain of L-lactate dehydrogenase B chain (Homo sapiens) (P07195 2-334 limits assumed): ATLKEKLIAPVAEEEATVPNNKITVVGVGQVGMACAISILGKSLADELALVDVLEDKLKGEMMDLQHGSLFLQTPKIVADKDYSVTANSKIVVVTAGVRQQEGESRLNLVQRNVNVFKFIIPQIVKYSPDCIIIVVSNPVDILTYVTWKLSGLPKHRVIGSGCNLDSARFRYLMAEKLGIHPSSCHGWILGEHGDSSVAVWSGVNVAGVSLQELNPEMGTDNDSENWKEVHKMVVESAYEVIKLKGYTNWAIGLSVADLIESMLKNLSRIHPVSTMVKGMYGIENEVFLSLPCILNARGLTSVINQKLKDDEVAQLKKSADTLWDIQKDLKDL

SMILES | IC50 ([1]; mia paca-2) | IC50 [2] | IC50 [3] | inhibition [4] | IC50 ([5]; a673) | IC50 [6] | IC50 [7] | inhibition [8] | IC50 [1] | IC50 [5]
Cc1nc(C#Cc2cccc(-c3nn(-c4nc(C(=O)O)cs4)c(CC4CC4)c3Cc3ccc(S(N)(=O)=O)c(F)c3)c2)cs1 | 1180 nM | 13 nM | 101 nM | Active | 1170 nM | 347 nM | 471 nM | inactive | – | –
Cc1cc(C#Cc2cccc(-c3nn(-c4nc(C(=O)O)cs4)c(CC4CC4)c3Cc3ccc(S(N)(=O)=O)c(F)c3)c2)c(C)s1 | – | 235 nM | 299 nM | Active | – | 716 nM | 810 nM | inactive | 218 nM | 161 nM
NS(=O)(=O)c1ccc(Cc2c(-c3cccc(C#Cc4ccc(C(F)(F)F)s4)c3)nn(-c3nc(C(=O)O)cs3)c2CC2CC2)cc1F | – | 434 nM | 113 nM | Active | – | 833 nM | 803 nM | inactive | 337 nM | 485 nM
Cc1cc(C)c(C#Cc2cccc(-c3nn(-c4nc(C(=O)O)cs4)c(CC4CC4)c3Cc3ccc(S(N)(=O)=O)c(F)c3)c2)s1 | – | 137 nM | 201 nM | Active | – | 528 nM | 533 nM | inactive | 218 nM | 345 nM
Cc1cc(C#Cc2cccc(-c3nn(-c4nc(C(=O)O)cs4)c(CC4CC4)c3Cc3ccc(S(N)(=O)=O)c(F)c3)c2)cs1 | – | 87 nM | 95 nM | Active | – | 359 nM | 332 nM | inactive | 657 nM | 494 nM
NS(=O)(=O)c1ccc(Cc2c(-c3cccc(-c4ccccc4)c3)nn(-c3nc(C(=O)O)cs3)c2C2CC2(F)F)cc1 (stereo not given) | – | 36 nM | 2530 nM | Active | – | 24400 nM | 17700 nM | inactive | 4760 nM | 1860 nM
CC#Cc1cccc(-c2nn(-c3nc(C(=O)O)cs3)c(CC3CC3)c2Cc2ccc(S(N)(=O)=O)c(F)c2)c1 | – | 9 nM | 150 nM | Active | – | – | 619 nM | inactive | 525 nM | 713 nM
NS(=O)(=O)c1ccc(Cc2c(-c3cccc(C#Cc4ccc(C(F)F)s4)c3)nn(-c3nc(C(=O)O)cs3)c2CC2CC2)cc1F | – | 154 nM | 134 nM | Active | – | 528 nM | 528 nM | inactive | 286 nM | 345 nM
Cc1ccc(/C=C/c2cccc(-c3nn(-c4nc(C(=O)O)cs4)c(CC4CC4)c3Cc3ccc(S(N)(=O)=O)c(F)c3)c2)s1 | – | 52 nM | 158 nM | Active | – | 452 nM | 471 nM | inactive | 331 nM | 357 nM
NS(=O)(=O)c1ccc(Cc2c(-c3ccc(F)c(C#CC4CCC4)c3)nn(-c3nc(C(=O)O)cs3)c2CC2CC2)cc1F | – | 23 nM | 133 nM | Active | – | 593 nM | 573 nM | inactive | 428 nM | 378 nM
NS(=O)(=O)c1ccc(Cc2c(-c3cccc(-c4ccccc4)c3)nn(-c3nc(C(=O)O)cs3)c2C2(C(F)(F)F)CC2)cc1 | – | 4100 nM | 303 nM | Active | – | > 30000 nM | > 30000 nM | inactive | 12800 nM | 20200 nM
NS(=O)(=O)c1ccc(Cc2c(-c3ccc(F)c(-c4ccccc4)c3)nn(-c3nc(C(=O)O)cs3)c2CC2CC2)cc1 | – | 23 nM | 401 nM | Active | – | 2650 nM | 8450 nM | inactive | 1220 nM | 835 nM
Cc1cc(C#Cc2cccc(-c3nn(-c4nc(C(=O)O)cs4)c(CCC4CC4)c3Cc3ccc(S(N)(=O)=O)c(F)c3)c2)c(C)s1 | – | 487 nM | 299 nM | Active | – | 402 nM | 402 nM | inactive | 188 nM | 162 nM
NS(=O)(=O)c1ccc(Cc2c(-c3cccc(-c4ccccc4)c3)nn(-c3nc(C(=O)O)cs3)c2CCC2CC2)cc1 | – | 36 nM | 727 nM | Active | – | 1960 nM | 6200 nM | inactive | 804 nM | 509 nM
CC(C)(C)c1ccc(C#Cc2cc(-c3nn(-c4nc(C(=O)O)cs4)c(CC4CC4)c3Cc3ccc(S(N)(=O)=O)c(F)c3)ccc2F)s1 | – | 713 nM | 10600 nM | Active | – | – | 665 nM | inactive | 507 nM | 529 nM
Cc1ccsc1C#Cc1cccc(-c2nn(-c3nc(C(=O)O)cs3)c(CC3CC3)c2Cc2ccc(S(N)(=O)=O)c(F)c2)c1 | – | 101 nM | 119 nM | Active | – | – | 452 nM | inactive | 417 nM | 390 nM
Cn1cncc1C#Cc1cc(-c2nn(-c3nc(C(=O)O)cs3)c(CC3CC3)c2Cc2ccc(S(N)(=O)=O)c(F)c2)ccc1F | – | 8 nM | 299 nM | Active | – | – | 1390 nM | inactive | 1070 nM | 1600 nM
Cc1cnc(C#Cc2cccc(-c3nn(-c4nc(C(=O)O)cs4)c(CCC4CC4)c3Cc3ccc(S(N)(=O)=O)c(F)c3)c2)s1 | – | 33 nM | 84 nM | Active | – | 180 nM | 173 nM | inactive | 417 nM | 364 nM
NS(=O)(=O)c1ccc(Cc2c(-c3cccc(C#CC4CCCC4)c3)nn(-c3nc(C(=O)O)cs3)c2CC2CC2)cc1F | – | 47 nM | 89 nM | Active | – | 419 nM | 377 nM | inactive | 281 nM | 298 nM
NS(=O)(=O)c1ccc(Cc2c(-c3ccc(F)c(C#CCN4CCOCC4)c3)nn(-c3nc(C(=O)O)cs3)c2CC2CC2)cc1F | – | 107 nM | 5050 nM | Active | – | 5830 nM | – | inactive | 18900 nM | 15300 nM
NS(=O)(=O)c1ccc(Cc2c(-c3ccc(F)c(C#CC4CCOC4)c3)nn(-c3nc(C(=O)O)cs3)c2CC2CC2)cc1F (stereo not given) | – | 7 nM | 89 nM | Active | 1270 nM | 973 nM | – | inactive | 831 nM | –
NS(=O)(=O)c1ccc(Cc2c(-c3cccc(C#Cc4ccc(C5CC5)s4)c3)nn(-c3nc(C(=O)O)cs3)c2CCC2CC2)cc1F | – | 306 nM | 189 nM | Active | – | – | 265 nM | inactive | 387 nM | 434 nM
NS(=O)(=O)c1ccc(Cc2c(-c3cccc(C#Cc4ccc(C5CCC5)s4)c3)nn(-c3nc(C(=O)O)cs3)c2CCC2CC2)cc1F | – | 636 nM | 299 nM | Active | – | 571 nM | – | inactive | 379 nM | 572 nM
NS(=O)(=O)c1ccc(Cc2c(-c3ccc(F)c(C#CC4CCNCC4)c3)nn(-c3nc(C(=O)O)cs3)c2CC2CC2)cc1F | – | 15 nM | 2580 nM | Active | – | – | 17300 nM | inactive | 8910 nM | 12200 nM
Cc1cnc(C#Cc2cccc(-c3nn(-c4nc(C(=O)O)cs4)c(CC4CC4)c3Cc3ccc(S(N)(=O)=O)c(F)c3)c2)o1 | – | 12 nM | 119 nM | Active | – | – | 671 nM | inactive | 450 nM | 525 nM
NS(=O)(=O)c1ccc(Cc2c(-c3ccc(F)c(C#CCN4CCCC4)c3)nn(-c3nc(C(=O)O)cs3)c2CC2CC2)cc1F | – | 8 nM | 267 nM | Active | – | – | – | inactive | 1010 nM | 1090 nM
NS(=O)(=O)c1ccc(Cc2c(-c3cccc(C#Cc4ccc(C5CCC5)s4)c3)nn(-c3nc(C(=O)O)cs3)c2CC2CC2)cc1F | – | 169 nM | 270 nM | Active | – | – | 905 nM | inactive | 491 nM | 333 nM
NS(=O)(=O)c1ccc(Cc2c(-c3cccc(-c4ccccc4)c3)nn(-c3nc(C(=O)O)cs3)c2CC2CC2)c(F)c1 | – | 229 nM | – | Active | – | 11500 nM | 5750 nM | inactive | 6460 nM | 4460 nM
